# Hits are enriched below; roughly 1.5% of the tested compounds scored in any of these assays.
# APJ antagonist = APJ receptor antagonism | inhibition, % at 20 µM | 330,000 tested, 0.32% active | AID 2521 | CHO-K1 APJ beta-arrestin complementation, luminescence;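 active = inhibition above about 40% at 20 µM, limit read from the data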;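 also: cells challenged with 10 nM apelin-13 agonist together with compound; plate controls were apelin-13 plus DMSO wells for no effect and DMSO wells lacking apelin-13 for full effect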
# Target sequence (P35414 whole entry, looked up): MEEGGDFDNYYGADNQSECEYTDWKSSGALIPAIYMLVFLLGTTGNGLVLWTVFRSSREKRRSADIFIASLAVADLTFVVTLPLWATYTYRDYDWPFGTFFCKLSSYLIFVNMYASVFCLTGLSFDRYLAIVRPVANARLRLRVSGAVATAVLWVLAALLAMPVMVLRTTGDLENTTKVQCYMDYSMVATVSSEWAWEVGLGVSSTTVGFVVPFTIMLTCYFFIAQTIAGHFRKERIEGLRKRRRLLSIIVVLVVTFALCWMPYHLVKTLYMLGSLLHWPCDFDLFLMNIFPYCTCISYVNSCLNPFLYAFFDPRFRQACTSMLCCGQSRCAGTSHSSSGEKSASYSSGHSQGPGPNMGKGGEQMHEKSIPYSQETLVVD
# APJ agonist = activates the human apelin receptor APJ | P35414 | CHO-K1 APJ PathHunter beta-arrestin, luminescence; 0% DMSO wells, 100% apelin | activation, % at 20 µM | 330,000 tested, 0.11% active | AID 2520;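 active = activation more than six SD over the plate average, tested at 20 µM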;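 also: 0% = DMSO alone and 100% = apelin-13 at 10 nM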
#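 Incubation: overnight seeding, 90 min compound at 25 °C, 1 h detection; test system: PathHunter CHO-K1 APJ (AGTRL-1) beta-arrestin reporter cells; amount: 1000 cells/well; doses: one dose, 20 µM compound, 1% DMSO; measured by: beta-gal luminescence; measure: agonist-driven arrestin binding to APJ; benchmarks: negative DMSO alone, positive Apelin-13 at 10 nM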
# CCR6 antagonist = CCR6 (human) receptor antagonism | 340,000 tested, 0.49% active | inhibition, % at 20 µM | CHO-K1 CCR6 PathHunter beta-arrestin, luminescence, CCL20-stimulated | P51684;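 active = compounds whose inhibition of the agonist-driven luminescence signal at 20 µM reaches about 50%, limit read from the data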;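 also: cells stimulated with CCL20 at 14 nM final; plate controls were DMSO with CCL20 for no effect and DMSO without agonist for full effect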
# EBI2 block = blocks human EBI2 receptor beta-arrestin signaling | inhibition, % at 5 µM | EBI2 beta-arrestin recruitment, luminescence, 7a,25-OHC stimulated | 360,000 tested, 0.81% active; in the data active = inhibition above about 38%;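 also: enzyme fragment complementation signal reports receptor beta-arrestin coupling in cells; 0% = agonist plus DMSO wells and 100% = wells without agonist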
# CXCR6 block = CXCR6 (human) receptor inhibition; CHO-K1 PathHunter CXCR6 beta-arrestin, luminescence; inhibition, % at 20 µM; 360,000 tested, 0.36% active; in the data active = inhibition above about 34%, passing the limit was not always enough;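 also: antagonist mode with CXCL16 agonist at 10 nM final; 0% = 10 nM CXCL16 with DMSO and 100% = unstimulated wells without agonist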
# APJ antag conf = confirmation of human APJ apelin receptor antagonists; inhibition, % at 20 µM; AID 2766; shares compounds with APJ antagonist; 950 tested, 66% active; APJ beta-arrestin recruitment, luminescence, antagonist mode; in the data active = inhibition above about 50%
# Active calls of the source: *; . = no result given.
SMILES,APJ antagonist,APJ agonist,CCR6 antagonist,EBI2 block,CXCR6 block,APJ antag conf
Cc1ccc(NCC(=O)c2ccccc2)cc1Cl,94*,-17,73*,23,49*,101*
Cc1csc(N/N=C/c2ccc([N+](=O)[O-])cc2)n1,0,6,-5,-8,-8,.
O=C(Cc1ccccc1F)Nc1ccc(S(=O)(=O)N2CCCC2)cc1,-5,-2,10,-7,-5,.
COc1ccc(/C=C/C(=O)NC(=S)NNC(=O)c2c(-c3ccccc3)noc2C)cc1,43*,-7,3,17,32,92*
O=C1C2C3CCCC3=C3CCCC3C2C(=O)N1c1cccc(Cl)c1 (configuration not stated),44*,0,-7,3,-5,22
CCCCNC(=O)c1cn(C)c2ccc(S(=O)(=O)N3CC(C)CC(C)C3)cc2c1=O (configuration not stated),-2,4,22,-20,10,.
CCN(CC)c1ccc(C(=O)NC(=S)Nc2cc(S(=O)(=O)N3CCOCC3)ccc2-n2cncn2)cc1,41*,-7,34,10,9,82*
COc1ccccc1CN1C(=NC(=O)CCC2CCCC2)SC2CS(=O)(=O)CC21 (configuration not stated),47*,-2,8,-5,-7,2
COC(C(=O)N/N=C(\C)c1ccc(O)cc1)c1ccccc1 (configuration not stated),-5,-1,-2,-1,-5,.
COc1ccc(NC(=O)/C(Cl)=C(/Cl)S(=O)Cc2ccccc2Cl)cn1 (configuration not stated),79*,-6,96*,.,.,104*
CCOc1c(C(N)=O)c(-c2ccccc2)c2c(=O)[nH]c3ccccc3n12,60*,-8,16,20,35,60*
CNS(=O)(=O)c1cccc(C(=O)OCC(=O)c2ccc(S(=O)(=O)N3CCCCC3)cc2)c1,62*,-22,53*,19,34,60*
CN(CCCC(=O)O)c1ccc(N=Nc2ccc([N+](=O)[O-])cc2)cc1,46*,-10,65*,6,56*,89*
O=[N+]([O-])c1ccc(/C=N/Nc2nc(NCc3ccccc3)nc(N3CCOCC3)n2)cc1,-8,0,-9,3,-1,.
C/C(=N\NC(=O)C1COc2ccccc2O1)c1ccc(C)o1 (configuration not stated),-1,-7,19,1,15,.
OC(c1ccc(-c2ccccc2)cc1)c1ncc(-c2cccc(F)c2)[nH]1 (configuration not stated),.,.,.,5,-3,.
CCC(c1nnnn1-c1ccc2c(c1)OCCO2)N1CCN(C/C=C/c2ccccc2)CC1 (configuration not stated),.,.,.,18,-9,.
O=C(/C=C/c1ccccc1Cl)NCCCn1ccnc1,3,-3,2,-5,-4,.
O=C(CN1C(=O)C2CC=CCC2C1=O)Nc1ccccc1N1CCCC1 (configuration not stated),9,-5,12,5,4,.
COc1cc(C(=O)NC(=S)Nc2ccc([N+](=O)[O-])cc2C)cc(OC)c1OC,43*,-5,44,-4,20,65*
COC(=O)c1ccc(N/N=C/c2cc([N+](=O)[O-])cc(OC)c2O)cc1,59*,-8,57*,13,42*,85*
C/C(CCc1ccccc1)=N\NC(=S)NCCc1ccccc1,6,-3,40,29,26,.
CC(=O)c1ccc(NC(=O)COC(=O)c2nc(Cl)ccc2Cl)cc1,6,-2,-3,2,-2,.
NC(=O)c1ccccc1OCC(=O)N1CCC(Cc2ccccc2)CC1,43*,-1,8,-6,-1,-32
O=C(CCC(=O)Nc1ccccc1)NNS(=O)(=O)c1ccccc1[N+](=O)[O-],-6,-3,-3,-3,1,.
SMILES,APJ antagonist,APJ agonist,CCR6 antagonist,EBI2 block,CXCR6 block,APJ antag conf
CC1(C)C(c2ccccc2)=NC(c2ccc(Br)cc2)N1O (configuration not stated),77*,-11,58*,20,34,33
COc1ccc(N=C2C(=O)N3c4c(cccc42)C(C)=CC3(C)C)cc1,46*,-3,50*,-2,30,89*
Cc1nn(CC(=O)Nc2nnc(C(C)C)s2)c(=O)c2ccccc12,11,-2,14,-3,-3,.
Cc1ccc(C2=NN3C(C(=O)c4ccccc4)Oc4ccccc4C3C2)cc1 (configuration not stated),46*,3,13,18,20,46
Cc1ccc(NC(=O)CN2C(=O)NC(C)(CC(C)C)C2=O)c(Br)c1 (configuration not stated),6,-3,14,-3,8,.
N#C/C(=N/Nc1ccccc1[N+](=O)[O-])C(N)=S,40*,-9,36,-3,18,105*
[O-]/C(=C(\C(=S)Nc1ccccc1F)[n+]1ccccc1)c1ccc(OC(F)F)cc1,48*,-9,19,-8,-2,22
CCOC(=O)c1c(C)oc2c1c(C=NCC1CCCO1)c(O)c1ccccc12 (configuration not stated),.,.,9,8,5,.
Cn1cnc([N+](=O)[O-])c1NC(C)(C)C,13,-4,-4,-4,1,.
CSc1ccccc1C(=O)NC1CCCCCC1,46*,-3,-12,-4,-4,24
O=C(c1ccc2[nH]c(=O)c(=O)[nH]c2c1)N1CCc2ccccc2C1,0,0,10,-8,-8,.
COc1ccc(CCNC(=O)c2n[nH]c(=O)c3ccccc23)cc1,41*,-2,11,1,-4,39
Cc1ccc(C(=O)COC(=O)CN2C(=O)C3C4CCC(C4)C3C2=O)cc1[N+](=O)[O-] (configuration not stated),49*,-1,50,-5,14,35
Cc1ccc(OCC(=O)N2CCCCCCC2)cc1,1,-4,-4,7,-12,.
COc1cc(NS(=O)(=O)c2ccc(NC(=S)Nc3ccccc3)cc2)nc(OC)n1,6,9,-2,-2,-7,.
CN(C)S(=O)(=O)c1ccc2c(c1)/C(=C/c1cc3c([nH]1)CCCC3)C(=O)N2,40*,-5,21,49*,13,23
Nc1ccc(-c2c3ccc(=O)cc-3oc3cc(O)ccc23)cc1C(=O)O,41*,-5,42,4,32,42
CCOc1cc(/C=C2\SC(=S)N(NS(=O)(=O)c3ccc(C)cc3)C2=O)ccc1O,41*,-4,33,9,24,88*
O=C(CNc1ccc(Br)cc1)c1ccc(Br)s1,66*,-16,66*,38,41*,108*
COc1cc(OC)cc(N(C(=O)CNC(=O)c2cccs2)C(C(=O)NCC2CCCO2)c2ccccc2)c1 (configuration not stated),8,2,8,7,-1,.

# Bioassay records (PubChem)
